Results from different studies.
Lines come from different studies, so protocols differ.
PIK3CA H1047L: Phosphatidylinositol 4,5-bisphosphate 3-kinase catalytic subunit alpha isoform (PIK3CA, Homo sapiens, UniProt P42336, H1047L)
PIK3CA I800L: Phosphatidylinositol 4,5-bisphosphate 3-kinase catalytic subunit alpha isoform (PIK3CA, Homo sapiens, UniProt P42336, I800L)
PIK3CA E545K: Phosphatidylinositol 4,5-bisphosphate 3-kinase catalytic subunit alpha isoform (PIK3CA, Homo sapiens, UniProt P42336, E545K)
PIK3CA: Phosphatidylinositol 4,5-bisphosphate 3-kinase catalytic subunit alpha isoform (PIK3CA, Homo sapiens, UniProt P42336)
PIK3CA C420R: Phosphatidylinositol 4,5-bisphosphate 3-kinase catalytic subunit alpha isoform (PIK3CA, Homo sapiens, UniProt P42336, C420R)
PIK3CA M1043I: Phosphatidylinositol 4,5-bisphosphate 3-kinase catalytic subunit alpha isoform (PIK3CA, Homo sapiens, UniProt P42336, M1043I)
PIK3CA E545A: Phosphatidylinositol 4,5-bisphosphate 3-kinase catalytic subunit alpha isoform (PIK3CA, Homo sapiens, UniProt P42336, E545A)
PIK3CA H1047Y: Phosphatidylinositol 4,5-bisphosphate 3-kinase catalytic subunit alpha isoform (PIK3CA, Homo sapiens, UniProt P42336, H1047Y)
PIK3CA Q546K: Phosphatidylinositol 4,5-bisphosphate 3-kinase catalytic subunit alpha isoform (PIK3CA, Homo sapiens, UniProt P42336, Q546K)
PIK3CA E542K: Phosphatidylinositol 4,5-bisphosphate 3-kinase catalytic subunit alpha isoform (PIK3CA, Homo sapiens, UniProt P42336, E542K)

Compound | target | read-out | method | tested at | remaining binding
O=C(NCCCC1CCCCC1)c1ccc(CNC(=O)c2cnn(-c3ccccc3)c2C(F)(F)F)cc1 | PIK3CA H1047L | cell-free assay | competition with immobilised ligand | 0.1 µM | 86%
COc1cnc(Nc2cccc(S(N)(=O)=O)c2)nc1N1CCN(c2ccccc2)CC1 | PIK3CA I800L | binding | competition with immobilised ligand | 1 µM | 83%
O=C(NCC1CCOCC1)c1n[nH]cc1NC(=O)c1c(F)cccc1F | PIK3CA E545K | binding | competition with immobilised ligand | 1 µM | 75%
C[C@H]1CCN(c2nccc(-c3cnn4ncccc34)n2)C1 | PIK3CA I800L | binding | – | 1 µM | 95%
O=C(c1ccc(Nc2ncc(Cl)c(-c3cc4ccccc4s3)n2)cc1)N1CCC(N2CCCC2)CC1 | PIK3CA H1047L | binding | competition with immobilised ligand | 1 µM | 80%
O=C(Nc1c[nH]nc1C(=O)NC1CCNCC1)c1cc(F)cc(F)c1 | PIK3CA | binding | competition with immobilised ligand | 1 µM | 100%
COc1ncc2cc3ccccc3nc2c1C#N | PIK3CA E545K | cell-free assay | competition with immobilised ligand | 5 µM | 100%
CN1CCN(c2ccc(Nc3nccc(-c4ccccc4)n3)cc2C(F)(F)F)CC1 | PIK3CA I800L | binding | – | 10 µM | 56%
O=C(c1ccc(Nc2nccc(-c3cc4ccccc4s3)n2)cc1)N1CCC(N2CCCC2)CC1 | PIK3CA I800L | binding | competition with immobilised ligand | 1 µM | 100%
Cc1nc(Cc2cccc(C(F)(F)F)c2)sc1-c1ccc(C(N)=O)nc1 | PIK3CA C420R | cell-free assay | competition with immobilised ligand | 1 µM | 89%
CCN(CC)Cc1cc(Nc2ccnc3cc(Cl)ccc23)ccc1O | PIK3CA | cell-free assay | competition with immobilised ligand | 0.1 µM | 97%
COc1ccnn2ncc(-c3ccnc(N(C)C)n3)c12 | PIK3CA C420R | binding | – | 1 µM | 78%
COc1cnc(Nc2cccc(S(N)(=O)=O)c2)nc1N1CCN(c2ccccc2)C(=O)C1 | PIK3CA M1043I | binding | competition with immobilised ligand | 1 µM | 85%
O=C(NCCCN1CCOCC1)c1ccc(Nc2ncc(Cl)c(-c3ccc(Cl)s3)n2)cc1 | PIK3CA E545A | binding | competition with immobilised ligand | 1 µM | 100%
CC1CCCN1c1nccc(-c2cnn3ncccc23)n1 (stereo not shown) | PIK3CA H1047Y | binding | – | 1 µM | 88%
Cc1c(-c2ccccc2)oc2c(C(=O)OCCN3CCCCC3)cccc2c1=O | PIK3CA | cell-free assay | competition with immobilised ligand | 10 µM | 100%
O=C(c1ccc(Nc2ncc(Cl)c(-c3ccc(Cl)s3)n2)cc1)N1CCC(N2CCCC2)CC1 | PIK3CA Q546K | binding | competition with immobilised ligand | 1 µM | 100%
c1cncc(-c2cccc(Nc3nccc(NC4CCCCC4)n3)c2)c1 | PIK3CA | binding | competition with immobilised ligand | 10 µM | 100%
Nc1ncc2c(n1)-c1c([nH]c3ccc(C#CC4CC4)cc13)CCCC2 | PIK3CA C420R | binding | competition with immobilised ligand | 1 µM | 86%

Compound | target | read-out | method | tested at | remaining binding
CN(C)c1ncc(F)c(-c2cnn3ncccc23)n1 | PIK3CA E542K | binding | – | 1 µM | 69%
CNCc1ccccc1-c1csc([C@H](C)Nc2nc(C)nc3cc(OC)c(OC)cc23)c1 | PIK3CA I800L | cell-free assay | competition with immobilised ligand | 1 µM | 81%
N[C@H]1CCN(c2nccc(-c3cnn4ncccc34)n2)C1 | PIK3CA H1047Y | binding | – | 1 µM | 56%
Cn1nc(C(F)(F)F)cc1-c1cnc(N2CCc3cc(S(=O)(=O)Nc4c(F)cc(Cl)cc4F)cc(N4CCCC4=O)c32)nc1 | PIK3CA E545K | cell-free assay | competition with immobilised ligand | 1 µM | 82%
O=C(NCCCN1CCOCC1)c1ccc(Nc2nccc(-c3cc4ccccc4s3)n2)cc1 | PIK3CA E545K | binding | competition with immobilised ligand | 1 µM | 40%
c1ccc(N2CCN(Cc3nc4ccccc4[nH]3)CC2)nc1 | PIK3CA Q546K | cell-free assay | competition with immobilised ligand | 1 µM | 100%
CNC(=O)[C@@H]1CC[C@@H](n2c(-c3ccc4cnccc4c3)nc3ccc(C(=O)NCc4cccc(C(N)=O)c4)cc32)C1 | PIK3CA H1047Y | binding | competition with immobilised ligand | 1 µM | 100%
CN1CCN(c2ccc(Nc3nccc(-c4cccc([N+](=O)[O-])c4)n3)cc2C(F)(F)F)CC1 | PIK3CA M1043I | binding | – | 10 µM | 35%
C=CC(=O)N1CCC(C(=O)NCC(=O)N2CCN(c3nc(-c4cnc(N)nc4C(F)F)nc(N4CCOCC4)n3)CC2)CC1 | PIK3CA E542K | binding | competition with immobilised ligand | 1 µM | 0%
CN(CCCC(F)(F)F)c1nccc(-c2cnn3ncccc23)n1 | PIK3CA I800L | binding | – | 1 µM | 100%
CCCOc1ccc([C@H]2[C@H](C(=O)O)[C@@H](c3ccc4c(c3)OCO4)CN2CC(=O)Nc2c(CC)cccc2CC)cc1 | PIK3CA I800L | cell-free assay | competition with immobilised ligand | 1 µM | 81%
Cc1cnc(Nc2ccc(C(=O)N3CCC(N4CCCC4)CC3)cc2)nc1-c1cc2ccccc2s1 | PIK3CA H1047Y | binding | competition with immobilised ligand | 1 µM | 65%
CS(=O)(=O)c1cc(C2(NC(=O)c3cncc4c3cnn4-c3ccc(F)cc3)CC2)ccn1 | PIK3CA Q546K | cell-free assay | competition with immobilised ligand | 1 µM | 66%
C[C@@H](c1ccc(-n2cnc3c(N)ncnc32)cc1)N1CCc2nn(C)c(Cc3ccccc3)c2C1=O | PIK3CA I800L | binding | competition with immobilised ligand | 0.1 µM | 71%
CN(C)c1nccc(-c2cnc3ncccn23)n1 | PIK3CA I800L | binding | – | 1 µM | 63%
COCCOc1nc(-c2ccc(Cl)nc2)nc2c1CN(C(=O)c1ncn3ccccc13)CC2 | PIK3CA E545A | cell-free assay | competition with immobilised ligand | 0.1 µM | 100%
CN(c1nccc(-c2cnn3ncccc23)n1)C1CC1 | PIK3CA E545K | binding | – | 1 µM | 100%
CCN1CCN(Cc2ccc(C(=O)Nc3ccc(C)c(Oc4ccc5c(c4)CC(=O)N5)c3)cc2C(F)(F)F)CC1 | PIK3CA E545A | binding | competition with immobilised ligand | 1 µM | 71%
